“And” between values parts separate entries of the source, which are not always exact repeats. Equal entries are not always repeated.

Data set [1] relates to P. aeruginosa PAO1. The data set is described as follows: MIC by broth microdilution, wild-type strain. The note with it: 24 h, 37 °C; listed as F. The data set is classed as cell-based, Pseudomonas aeruginosa.
For data set [2], the system named is P. aeruginosa PAO1 MexABCDXY− (N150). Description: MIC by broth microdilution, efflux-deficient strain. The data set is classed as cell-based, Pseudomonas aeruginosa. The note with it: 24 h, 37 °C; listed as F. (Dilution methods test growth across graded concentrations, often in twofold steps.)
Data set [3] deals with P. aeruginosa cells. Description: Killing kinetics. The note with it: 37°C; linear regression after 1 hr lag. The data set is classed as cell-based, Pseudomonas aeruginosa.
For data set [4], the system named is P. aeruginosa PAO1. Description: In vitro post-antibiotic effect. In kind it is cell-based, Pseudomonas aeruginosa. The following applies: 1 h exposure, 1:1000 dilution. In short, it runs like this:
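Drug removed by 1:1000 dilution into pre-warmed medium. Regrowth at 37 °C counted immediately and hourly for 8 h (detection limit 1 log10 CFU/mL). Triplicate independent occasions; mechanistic PD model fitted.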

Data set [5] is described as follows: Plasma protein binding, equilibrium dialysis, mouse. The following applies: 50 μM. The data set is classed as in vitro ADME. On the technique in general: In equilibrium dialysis only unbound substance equilibrates across the membrane.
Data set [6] can be described thus: Plasma protein binding, equilibrium dialysis, human. In kind it is in vitro ADME. The following applies: 50 μM.
The test system of data set [7] is P. aeruginosa strain PAO1. The data set is described as follows: Neutropenic mouse thigh infection model, single dose time course. In kind it is in vivo, CD-1 mice. The following applies: resistance emergence test.

In the case of `COc1ccc(-c2ccn(CC[C@](C)(C(=O)NO)S(C)(=O)=O)c(=O)c2)c(F)c1` [Compound 6], in data set [1], the “P.ae MIC PAO1” value was 0.25 μg/ml and 0.61 μM. Moreover, the “P.ae MIC PAO1 MexABCDXY−” value in data set [2] was 0.0075 μg/ml and 0.018 μM. This compound also showed a maximum killing rate in data set [3] of 2.8 log10 CFU/hr. In addition, in data set [4], the “PAE at 4x MIC” value stood at 1.26 h, the “PAE at 8x MIC” value was 1.67 h and the “PAE at 16x MIC” value was found to be 1.93 h. In addition, in data set [5], the “free fraction (fu)” value came out at 0.41. In data set [6], the “free fraction (fu)” value is recorded as 0.28. In addition, the “CFU from 24 h timepoints on selective media (4× MIC)” value in data set [7] was “no CFU were obtained”.

Values taken from PMC4536915 (Nature chemical biology, 2015).
